Calls of active or inactive are those of the source. The calls are words filed in the database; no cut-off is given here.
Legend:
[1] = target: T1, Bromodomain-containing protein 4 (Homo sapiens, UniProt O60885); assay: Inhibition of BRD4 in human SAE cells assessed as reduction in TLR3 agonist poly(I:C) -induced ISG54 RNA expression preincubated for 24 hrs followed by poly(I:C) addition and measured after 4 hrs by SYBR green dye-based qRT-PCR analysis; type: cell-based
[2] = target: T1, Bromodomain-containing protein 4; assay: Inhibition of BRD4 in human SAE cells assessed as reduction in TLR3 agonist poly(I:C) -induced ISG56 RNA expression preincubated for 24 hrs followed by poly(I:C) addition and measured after 4 hrs by SYBR green dye-based qRT-PCR analysis; type: cell-based
[3] = target: T1, Bromodomain-containing protein 4; assay: Inhibition of BRD4 in human SAE cells assessed as reduction in TLR3 agonist poly(I:C) -induced IL-8 RNA expression preincubated for 24 hrs followed by poly(I:C) addition and measured after 4 hrs by SYBR green dye-based qRT-PCR analysis; type: cell-based
[4] = target: T1, Bromodomain-containing protein 4; assay: Inhibition of BRD4 in human SAE cells assessed as reduction in TLR3 agonist poly(I:C) -induced grobeta RNA expression preincubated for 24 hrs followed by poly(I:C) addition and measured after 4 hrs by SYBR green dye-based qRT-PCR analysis; type: cell-based
[5] = target: CREB-binding protein (Homo sapiens, UniProt Q92793); assay: Inhibition of CBP (unknown origin) after 1 hr by TR-FRET assay
Chain of CREB-binding protein (Q92793 whole entry): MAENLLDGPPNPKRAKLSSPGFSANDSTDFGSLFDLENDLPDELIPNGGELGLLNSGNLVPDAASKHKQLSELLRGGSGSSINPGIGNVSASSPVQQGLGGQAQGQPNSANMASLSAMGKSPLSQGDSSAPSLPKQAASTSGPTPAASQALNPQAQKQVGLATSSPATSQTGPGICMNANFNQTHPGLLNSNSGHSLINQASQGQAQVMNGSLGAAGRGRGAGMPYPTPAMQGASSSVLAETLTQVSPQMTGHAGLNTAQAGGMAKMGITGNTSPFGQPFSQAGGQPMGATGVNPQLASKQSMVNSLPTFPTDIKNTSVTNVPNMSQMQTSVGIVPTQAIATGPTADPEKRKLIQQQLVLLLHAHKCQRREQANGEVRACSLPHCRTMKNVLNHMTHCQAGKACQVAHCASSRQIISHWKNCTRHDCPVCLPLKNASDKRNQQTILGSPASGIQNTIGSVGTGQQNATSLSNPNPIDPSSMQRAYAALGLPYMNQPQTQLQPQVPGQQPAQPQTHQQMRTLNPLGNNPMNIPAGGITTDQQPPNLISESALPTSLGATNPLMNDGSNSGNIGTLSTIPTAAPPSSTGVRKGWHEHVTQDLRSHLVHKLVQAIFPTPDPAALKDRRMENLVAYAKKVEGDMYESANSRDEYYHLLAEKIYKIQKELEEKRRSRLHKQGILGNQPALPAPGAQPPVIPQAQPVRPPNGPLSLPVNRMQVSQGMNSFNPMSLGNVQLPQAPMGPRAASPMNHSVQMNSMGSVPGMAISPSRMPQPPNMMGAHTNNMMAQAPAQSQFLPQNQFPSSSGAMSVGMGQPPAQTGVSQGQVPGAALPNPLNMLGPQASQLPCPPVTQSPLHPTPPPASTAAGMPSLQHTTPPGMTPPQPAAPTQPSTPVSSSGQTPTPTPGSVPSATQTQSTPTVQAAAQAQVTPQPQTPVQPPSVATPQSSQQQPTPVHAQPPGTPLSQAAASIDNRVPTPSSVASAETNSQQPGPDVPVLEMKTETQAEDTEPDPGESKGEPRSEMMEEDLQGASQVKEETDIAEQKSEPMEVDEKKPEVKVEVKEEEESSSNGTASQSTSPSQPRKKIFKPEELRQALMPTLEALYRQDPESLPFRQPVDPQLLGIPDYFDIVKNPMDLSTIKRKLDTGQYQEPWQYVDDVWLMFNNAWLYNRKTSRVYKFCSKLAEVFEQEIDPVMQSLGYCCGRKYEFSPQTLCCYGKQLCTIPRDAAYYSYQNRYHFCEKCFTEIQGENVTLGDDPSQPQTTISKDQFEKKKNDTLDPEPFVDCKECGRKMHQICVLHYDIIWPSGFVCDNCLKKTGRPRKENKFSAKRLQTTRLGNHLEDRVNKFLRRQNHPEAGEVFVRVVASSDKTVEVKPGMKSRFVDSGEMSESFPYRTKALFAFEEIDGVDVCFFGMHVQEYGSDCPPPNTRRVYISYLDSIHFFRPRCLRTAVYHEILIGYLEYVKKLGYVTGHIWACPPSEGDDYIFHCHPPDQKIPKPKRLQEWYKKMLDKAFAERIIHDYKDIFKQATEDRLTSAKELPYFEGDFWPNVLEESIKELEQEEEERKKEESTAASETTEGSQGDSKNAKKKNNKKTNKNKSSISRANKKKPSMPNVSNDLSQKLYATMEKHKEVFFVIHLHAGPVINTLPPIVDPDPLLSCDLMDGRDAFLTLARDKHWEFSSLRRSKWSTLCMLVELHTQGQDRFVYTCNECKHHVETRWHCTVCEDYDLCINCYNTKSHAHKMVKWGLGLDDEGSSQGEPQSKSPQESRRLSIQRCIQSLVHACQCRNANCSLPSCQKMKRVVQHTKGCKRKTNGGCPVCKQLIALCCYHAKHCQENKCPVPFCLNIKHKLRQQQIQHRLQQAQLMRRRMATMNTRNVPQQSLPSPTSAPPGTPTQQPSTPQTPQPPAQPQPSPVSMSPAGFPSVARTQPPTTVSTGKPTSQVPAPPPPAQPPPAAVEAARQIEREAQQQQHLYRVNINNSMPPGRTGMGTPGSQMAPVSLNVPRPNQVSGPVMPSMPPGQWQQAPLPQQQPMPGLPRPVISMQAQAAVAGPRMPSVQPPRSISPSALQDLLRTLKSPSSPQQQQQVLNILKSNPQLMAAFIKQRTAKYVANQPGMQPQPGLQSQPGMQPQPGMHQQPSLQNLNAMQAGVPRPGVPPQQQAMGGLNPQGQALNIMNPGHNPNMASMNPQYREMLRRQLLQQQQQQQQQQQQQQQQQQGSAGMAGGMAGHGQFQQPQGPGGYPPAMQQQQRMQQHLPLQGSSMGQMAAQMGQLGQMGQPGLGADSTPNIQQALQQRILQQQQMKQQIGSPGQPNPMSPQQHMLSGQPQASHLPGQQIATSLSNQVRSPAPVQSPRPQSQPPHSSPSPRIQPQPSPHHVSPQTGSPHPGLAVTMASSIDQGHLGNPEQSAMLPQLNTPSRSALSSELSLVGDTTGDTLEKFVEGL
In short: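 Isolated bromodomain in a kit TR-FRET assay. Inhibitor series 0.01 nM to 100 μM, incubated 1 h at room temperature. Excitation 340 nm, emission read at 620 and 670 nm with 100 μs delay and 500 μs window. IC50 from the sigmoidal plot of the 670/620 ratio against concentration. Mean of at least two runs.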

[6] = tested on: Mus musculus; assay: (§1) Anti-inflammatory activity in poly(I:C)-induced airway inflammation C57BL/6 mouse model assessed as reduction in neutrophils recruitment into bronchoalveolar lavage fluid at 10 mg/kg, ip administered 1 day prior to poly(I:C) stimulation and redosed on day 2 followed by poly(I:C) stimulation by trypan blue staining-based hemocytometric analysis; type: functional, organism-based
[7] = tested on: Mus musculus; assay: Anti-inflammatory activity in poly(I:C)-induced airway inflammation C57BL/6 mouse model assessed as reduction in mKC expression in lung at 10 mg/kg, ip administered 1 day prior to poly(I:C) stimulation and redosed on day 2 followed by poly(I:C) stimulation; type: functional, organism-based
In short: (§2)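 Male C57BL/6J mice, 12 weeks old, were given 10 mg/kg i.p. one day before stimulation. The next day they got a second dose, immediately followed by intranasal poly(I:C) (300 μg in 50 μL PBS) or PBS alone. Compound was taken up in DMSO and diluted in 10% hydroxypropyl β-cyclodextrin in PBS. Mice were euthanized one day later and lung tissue was collected for cytokine expression.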

[8] = tested on: Mus musculus; assay: Anti-inflammatory activity in poly(I:C)-induced airway inflammation C57BL/6 mouse model assessed as reduction in mISG54 expression in lung at 10 mg/kg, ip administered 1 day prior to poly(I:C) stimulation and redosed on day 2 followed by poly(I:C) stimulation; type: functional, organism-based; in short: as §2
[9] = tested on: Mus musculus; assay: Anti-inflammatory activity in poly(I:C)-induced airway inflammation C57BL/6 mouse model assessed as reduction in mIL6 expression in lung at 10 mg/kg, ip administered 1 day prior to poly(I:C) stimulation and redosed on day 2 followed by poly(I:C) stimulation; type: functional, organism-based; in short: as §2
[10] = tested on: Mus musculus; assay: Anti-inflammatory activity in poly(I:C)-induced airway inflammation C57BL/6 mouse model assessed as reduction in mCIG5 expression in lung at 10 mg/kg, ip administered 1 day prior to poly(I:C) stimulation and redosed on day 2 followed by poly(I:C) stimulation; type: functional, organism-based; in short: as §2
[11] = Half life in rat at 10 mg/kg, iv; type: ADME, organism-based; details: in vivo
[12] = AUC (0 to t) in rat at 10 mg/kg, iv; type: ADME, organism-based; details: in vivo
[13] = Volume of distribution at steady state in rat at 10 mg/kg, iv; type: ADME, organism-based; details: in vivo, read-out: Vdss
[14] = Total clearance in rat at 10 mg/kg, iv; type: ADME, organism-based; details: in vivo
[15] = Cmax in rat at 20 mg/kg, po; type: ADME, organism-based; parameters: dose 20 mg/kg, route oral; details: in vivo
[16] = AUC (0 to t) in rat at 20 mg/kg, po; type: ADME, organism-based; details: in vivo
[17] = tested on: Mus musculus; assay: as §1, with “total cells in” for “neutrophils recruitment into”; type: functional, organism-based

SMILES	IC50 [1]	IC50 [2]	IC50 [3]	IC50 [4]	IC50 [5]	Activity [6]	Activity [7]	Activity [8]	Activity [9]	Activity [10]	half-life [11]	AUC(0-t) [12]	Vd [13]	clearance [14]	Cmax [15]	AUC(0-t) [16]	Activity [17]
CC(C)(C)c1cc(-c2nnc(-c3cc(F)cc(Cl)c3)o2)no1	7.9 µM	7.7 µM	4.3 µM	3.9 µM													
Cc1sc2c(c1C)C(c1ccc(Cl)cc1)=N[C@@H](CC(=O)OC(C)(C)C)c1nnc(C)n1-2					9.6 µM	inactive	inactive	inactive	inactive	inactive							
COc1cc(OC)c2c(=O)[nH]c(-c3cc(C)c(OCCO)c(C)c3)nc2c1 [APABETALONE]					> 10 µM	inactive	inactive	inactive	inactive	inactive							
Cc1cc(/N=N/c2ccc3c(c2)CCC(=O)N3)c(N)cc1O	0.49 µM	0.51 µM	0.53 µM	0.58 µM	> 10 µM	Active	Active	Active	Active	Active	1.2 h	14.7 µg·h/mL	0.864 L/kg	0.69 L/h/kg	0.08 µg/mL	0.45 µg·h/mL	Active
